Test results taken from PubChem BioAssay AID493015 (Southern Research Specialized Biocontainment Screening …, 2011).
Calls of active or inactive are those of the source.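 The calls were made as follows: active = cell viability under 70% at any tested dose, a measure not printed in our tables; inactive = the rest.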

test system: HEp-2 cells, viability, luminescence (cytotoxicity counter-screen); assay: HEp-2 cell cytotoxicity, dose response, cytotoxicity control for RSV inhibitor project, synthesized compounds, set 4 (AID 493015)
Outline: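 Material: HEp-2 cells; quantity: 10,595 cells per well; buffer or medium: DMEM/F12 at pH 7.5 with heat-inactivated FBS; dosing: 8-point 1:2 series, 50–0.39 µM, 0.5% DMSO; schedule: 6-day compound exposure, 37 °C; signal: CellTiter-Glo luminescence; evaluation: CC50 from 4-parameter fit, bounds fixed 0 and 100; repeats: each concentration tested in triplicate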

Compared with Cc1ccc2c(c1)CCN2C(=O)[C@@H]1CCCN1S(=O)(=O)c1cccc2cccnc12, Cc1cccc(NC(=O)[C@@H]2CCCN2S(=O)(=O)c2cccc3cccnc23)c1 is 1.5-fold higher in CC50: 18.1 µM for the first, 27.6 µM for the second.

First: O=C(Nc1ccccc1)[C@@H]1CCCN1S(=O)(=O)c1cccc2cccnc12
Second: CC(C)c1ccccc1NC(=O)[C@@H]1CCCN1S(=O)(=O)c1cccc2cccnc12
The CC50 of the first is 3-fold higher: 49 µM for the first, 16.5 µM for the second.

COc1ccccc1CNC(=O)C1CCN(S(=O)(=O)c2cccc3nonc23)CC1 was tested, and the CC50 was > 50 µM (inactive).
